The values that follow come from ChEMBL document CHEMBL4616679, “Fragment Screening Hit Draws Attention to a Novel Transient Pocket Adjacent to the Recognition Site of the tRNA-Modifying Enzyme TGT” (J Med Chem, 2020).

pKi: −log10 of the molar value.

The nature of this test: Inhibition of Zymomonas mobilis tRNA-guanine transglycosylase expressed in Escherichia coli cells BL21-CodonPlus (DE3)-RIPL in presence of and tRNATyr [-3H]-guanine incubated for 60 mins by liquid scintillation counting based radioactive assay. In a few lines:
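Z. mobilis TGT (Strep-tag II removed by thrombin) at 9–150 nM, chosen by expected affinity; tRNA^Tyr held at 1.5 µM with saturating [8-³H]-guanine at 10 µM in 100 mM HEPES pH 7.3, 20 mM MgCl₂, 0.037% (v/v) Tween 20. Four 15 µL aliquots taken at 60 min intervals; guanine incorporation into tRNA read by liquid scintillation counting; Ki from reduction of incorporation rate.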
For the molecule `Nc1nc2cc3[nH]c(NCCN4CCOCC4)nc3cc2c(=O)[nH]1`, the pKi is 8.22.

For `CNc1nc2cc3c(=O)[nH]c(N)nc3cc2[nH]1`, the pKi is 7.24.

Turning to `CNC(=O)c1ccc2nc(NCCN3CCOCC3)[nH]c2c1`, the negative logarithm of the Ki (pKi) is 3.58.

Take `CNc1nc2ccc(C(N)=O)cc2[nH]1`: the negative logarithm of the Ki (pKi) is 3.52.

On to `CNc1nc2cc(NC(=N)N)ccc2[nH]1`, for which the negative-log Ki (pKi) was 4.72.

As to `NC(=O)c1ccc2nc(NCCN3CCOCC3)[nH]c2c1`, the pKi was 3.26.

For the molecule `NNC(=O)c1ccc2nc(NCCN3CCOCC3)[nH]c2c1`, the negative-log Ki (pKi) is 3.55.

As to `N=C(N)Nc1ccc2[nH]c(NCCN3CCOCC3)nc2c1`, the pKi is 4.24.

For `CNc1nc2cc3c(cc2[nH]1)CNC(N)=N3`, the negative logarithm of the Ki (pKi) was 4.77.

Take `CC#CC1NC(N)=Nc2cc3nc(NC)[nH]c3cc21` (racemic): the negative-log Ki (pKi) is 4.32.

On to `CNc1nc2cc3c(=O)[nH]cnc3cc2[nH]1`, for which the pKi is 5.15.

For `CNC(=O)c1ccc2nc(NC)[nH]c2c1`, the negative-log Ki (pKi) was 3.57.

`CNc1nc2ccc(C(=O)NN)cc2[nH]1`: the pKi is 3.55.
